From ChEMBL document CHEMBL1629654, “Breakthrough Aspergillus fumigatus and Candida albicans double infection during caspofungin treatment: laboratory characteristics and implication for susceptibility testing” (2009)

Columns and labels:
Format in all cases: functional
Candida albicans [1] = assay: Antimicrobial activity against Candida albicans isolate C after 48 hrs by microdilution method
Procedure, shortened: (§1)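 Broth microdilution in microtiter plates, read spectrophotometrically at 490 nm. MIC taken as the lowest drug dilution giving 50% growth inhibition. C. krusei […] run as control in each run. Read at 24 h and 48 h; trailing growth noted at 48 h.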

Candida albicans [2] = assay: Antimicrobial activity against Candida albicans isolate R after 24 hrs by microdilution method; procedure, shortened: as §1
Candida albicans [3] = assay: Antimicrobial activity against Candida albicans isolate R after 48 hrs by microdilution method; procedure, shortened: as §1
Candida albicans [4] = assay: Antimicrobial activity against Candida albicans isolate C after 48 hrs by EUCAST microdilution method
Procedure, shortened: (§2)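 EUCAST broth microdilution, plates read spectrophotometrically at 490 nm. MIC is the lowest dilution giving 50% growth inhibition. C. krusei […] control included in each run.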

Candida albicans [5] = assay: Antimicrobial activity against Candida albicans isolate C after 24 hrs by microdilution method; procedure, shortened: as §1
Candida albicans [6] = assay: Antimicrobial activity against Candida albicans isolate R after 48 hrs by EUCAST microdilution method; procedure, shortened: as §2

SMILES | MIC (Candida albicans [1]) | MIC (Candida albicans [2]) | MIC (Candida albicans [3]) | MIC (Candida albicans [4]) | MIC (Candida albicans [5]) | MIC (Candida albicans [6])
CCC(C)n1ncn(-c2ccc(N3CCN(c4ccc(OCC5COC(Cn6cncn6)(c6ccc(Cl)cc6Cl)O5)cc4)CC3)cc2)c1=O (stereo not drawn) [ITRACONAZOLE] | ≤ 0.03 µg/mL | ≤ 0.03 µg/mL | ≤ 0.03 µg/mL | ≤ 0.03 µg/mL | ≤ 0.03 µg/mL | ≤ 0.03 µg/mL
CC[C@@H]([C@H](C)O)n1ncn(-c2ccc(N3CCN(c4ccc(OC[C@@H]5CO[C@@](Cn6cncn6)(c6ccc(F)cc6F)C5)cc4)CC3)cc2)c1=O [POSACONAZOLE] | ≤ 0.03 µg/mL | ≤ 0.03 µg/mL | ≤ 0.03 µg/mL | ≤ 0.03 µg/mL | ≤ 0.03 µg/mL | ≤ 0.03 µg/mL
C[C@@H](c1ncncc1F)[C@](O)(Cn1cncn1)c1ccc(F)cc1F [VORICONAZOLE] | ≤ 0.03 µg/mL | ≤ 0.03 µg/mL | ≤ 0.03 µg/mL | ≤ 0.125 µg/mL | ≤ 0.03 µg/mL | ≤ 0.03 µg/mL
